Assay outcomes deposited in PubChem by several laboratories.
Hits are enriched below; roughly 1.5% of the tested compounds scored in any of these assays.
TPT1 inhibitor – blocks Candida albicans tRNA 2'-phosphotransferase; hit rate 0.81% among 300,000; recombinant caTPT1, FP RNA substrate dephosphorylation; inhibition, % at 5 µM;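 active = inhibition above the mean of all tested compounds plus 3 SD, set per screening campaign, cut at about 24% in these data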
HNF4A DNA FP – change in binding of human HNF4 alpha to DNA; activity change, % at 10 µM; hit rate 0.3% among 360,000; P41235; HNF4a-FITC DNA binding, fluorescence polarization, 1 h; AID 1224865; in the data active = activity change above about 30%, passing the limit was not always enough
Target sequence (P41235 whole entry, looked up): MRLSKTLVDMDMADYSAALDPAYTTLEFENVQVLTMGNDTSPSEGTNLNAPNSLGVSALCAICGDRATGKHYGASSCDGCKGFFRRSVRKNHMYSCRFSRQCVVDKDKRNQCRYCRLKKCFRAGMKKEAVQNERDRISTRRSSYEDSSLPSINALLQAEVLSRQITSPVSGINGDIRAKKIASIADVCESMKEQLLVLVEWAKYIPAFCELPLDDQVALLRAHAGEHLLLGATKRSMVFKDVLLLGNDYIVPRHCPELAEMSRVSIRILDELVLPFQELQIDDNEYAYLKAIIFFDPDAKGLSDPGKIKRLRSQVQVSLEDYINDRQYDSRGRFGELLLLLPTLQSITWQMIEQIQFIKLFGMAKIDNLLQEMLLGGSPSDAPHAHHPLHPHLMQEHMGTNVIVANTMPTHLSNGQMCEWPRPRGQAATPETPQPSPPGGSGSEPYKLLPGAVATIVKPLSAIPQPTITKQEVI
Rpn11 inh – Rpn11 (human) deubiquitinase inhibition. O00487. human 26S proteasome, Ub4-pepOG fluorescence polarization; 20S core pre-blocked with epoxomicin. inhibition, % at 20 µM. hit rate 0.59% among 360,000;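 active = inhibition at 20 µM, scaled to each plate's controls, above about 33%, limit read from the data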
Target sequence (O00487 whole entry, looked up): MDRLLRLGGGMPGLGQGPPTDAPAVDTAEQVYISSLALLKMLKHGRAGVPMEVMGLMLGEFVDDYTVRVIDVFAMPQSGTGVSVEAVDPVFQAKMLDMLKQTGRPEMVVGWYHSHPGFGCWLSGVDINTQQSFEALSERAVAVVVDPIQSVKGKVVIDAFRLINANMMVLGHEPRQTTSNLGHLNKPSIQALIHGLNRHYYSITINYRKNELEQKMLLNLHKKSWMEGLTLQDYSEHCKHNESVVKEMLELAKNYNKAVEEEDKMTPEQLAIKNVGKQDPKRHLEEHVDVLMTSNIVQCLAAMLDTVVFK
CSN deneddyl inh – CSN deneddylation inhibition; Q92905; Purified CSN, SCF-Nedd8-OG deneddylation, fluorescence polarization; inhibition, % at 12.5 µM; hit rate 0.38% among 360,000; AID 651999;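 active = pattern-corrected inhibition above about 35%, with an unprinted fluorescence ratio check between 0.5 and 1.5, limit read from the data, passing the limit was not always enough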
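Assay system: purified human Csn5 enzyme expressed in HEK293T cells; Input: 0.24 nM Csn5 enzyme, final concentration; Reagent: 10 nM SCFSkp2-Nedd8OG; Compound dosing: 12.5 µM single point; Times: reaction 90 min, room temperature; Technique: fluorescence polarization readout.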
CSN5 deneddyl – Csn5 (human) deneddylation inhibition, single-concentration validation; inhibition, % at 16.6 µM; Csn5 deneddylation of SCF-Nedd8OG, fluorescence polarization, 90 min; shares compounds with CSN deneddyl inh; hit rate 62% among 540; in the data active = inhibition above about 50%
MMP2 cntr CSN – MMP-2 (human) inhibition, counter-screen for CSN hits. shares compounds with CSN deneddyl inh. recombinant MMP-2, FRET substrate fluorescence, 60 min. inhibition, % at 16.6 µM. hit rate 33% among 540;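 active = corrected plate-normalized z-score of 5 or more, or -5 or less, or inhibition of 15% or more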
Thrombin counter – thrombin (bovine) inhibition, counter-screen for CSN hits; bovine thrombin cleavage of Ub4-pepOG, fluorescence polarization; inhibition, % at 16.6 µM; shares compounds with CSN deneddyl inh; hit rate 49% among 540;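 active = inhibition at or above a set limit, with a fluorescence interference ratio between 0.5 and a set maximum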
Large screens that a line does not name were inactive (follow-up assays come after a bar, where shown).

O=C(NCCCN1CCOCC1)NC1CCCCC1	none
C#CCN1C(=O)S/C(=C\c2ccc(-c3ccc(C(=O)O)cc3C)o2)C1=O	CSN deneddyl inh 38.7 | MMP2 cntr CSN inactive | Thrombin counter 37.3
CN(Cc1ccc(OC(F)F)cc1)C(=O)/C=C/c1ccc(S(=O)(=O)N2CCOCC2)cc1	none (no result: TPT1 inhibitor)
CCCC(=O)Nc1cc(-c2nnc(OC)c3ccccc23)ccc1N1CCCCC1	none (no result: HNF4A DNA FP, Rpn11 inh, CSN deneddyl inh)
COc1ccc(C2=NN(C(=O)CSc3nc(=O)n4cc(C)ccc4n3)C(c3ccc(C)cc3)C2)cc1 (centres undefined)	none
O=C(Nc1ccc2oc(-c3ccccc3F)nc2c1)c1ccc([N+](=O)[O-])o1	CSN deneddyl inh 39.9 (not shown: TPT1 inhibitor, Rpn11 inh) | CSN5 deneddyl 102.6 | MMP2 cntr CSN 16.0 | Thrombin counter inactive
COc1cc(/C=C2\SC(=S)N(NC(=O)c3cccc(O)c3)C2=O)ccc1O	HNF4A DNA FP 47.3, CSN deneddyl inh 49.5 (not shown: TPT1 inhibitor, Rpn11 inh) | CSN5 deneddyl 96.5 | MMP2 cntr CSN inactive | Thrombin counter 40.1
Cc1ccccc1S(=O)(=O)NC(=O)C1(C)CCN1C(=O)COc1ccc(Cl)cc1 (centres undefined)	none (no result: TPT1 inhibitor)
CNC(=O)C1CN(C(=O)c2cccc(S(=O)(=O)N3c4ccccc4CC3C)c2)c2ccccc2O1 (centres undefined)	none (no result: TPT1 inhibitor)
CCOC(=O)C(C)N1C(=O)S/C(=C\c2ccc(-c3ccccc3C(=O)O)o2)C1=O (centres undefined)	CSN deneddyl inh 48.1 | MMP2 cntr CSN 25.3 | Thrombin counter inactive
O=[N+]([O-])c1ccc(C2=NN(c3ccccc3)C(c3ccco3)C2)cc1 (centres undefined)	CSN deneddyl inh 62.6 (not shown: TPT1 inhibitor, Rpn11 inh) | CSN5 deneddyl 176.1 | MMP2 cntr CSN inactive | Thrombin counter inactive
CN(C)CCCN(C(=O)c1ccc(S(=O)(=O)N2CCc3ccccc3C2)cc1)c1nc2ccc(F)cc2s1	HNF4A DNA FP 57.0, CSN deneddyl inh 98.5 | CSN5 deneddyl inactive | MMP2 cntr CSN inactive | Thrombin counter inactive
O=C1/C(=C\c2ccc(O)c(O)c2)SC(=S)N1Cc1ccccc1	HNF4A DNA FP 68.0, CSN deneddyl inh 55.3 (not shown: TPT1 inhibitor, Rpn11 inh) | CSN5 deneddyl inactive | MMP2 cntr CSN inactive | Thrombin counter 68.1
COc1ccc2nc(-c3ccccc3)[nH]c(=O)c2c1	none (no result: TPT1 inhibitor)
O=C(O)c1cccc(N2C(=O)/C(=C/c3ccc(SCc4ccc(Cl)cc4)o3)SC2=S)c1	CSN deneddyl inh 45.7 (not shown: TPT1 inhibitor, Rpn11 inh) | MMP2 cntr CSN inactive | Thrombin counter 48.9
O=C(O)c1ccc(-n2cccc2/C=N\NC(=O)c2cc3cc(Br)ccc3o2)cc1	CSN deneddyl inh 42.8 | CSN5 deneddyl inactive | MMP2 cntr CSN 20.7 | Thrombin counter 22.0
CN1C(=S)N(c2cccnc2)C(=O)/C1=C\c1ccc(N(C)C)cc1	HNF4A DNA FP 75.9, CSN deneddyl inh 46.8 (not shown: TPT1 inhibitor, Rpn11 inh) | CSN5 deneddyl 67.8 | MMP2 cntr CSN inactive | Thrombin counter 21.9
O=C1NC(=S)S/C1=C/c1ccc(N2CCOCC2)o1	CSN deneddyl inh 118.3 (not shown: Rpn11 inh) | CSN5 deneddyl 100.1 | MMP2 cntr CSN -25.0 | Thrombin counter inactive
CCOC(=O)/C=C(\C)Sc1cc(O)c2ccccc2c1O	CSN deneddyl inh 41.5 (no result: TPT1 inhibitor) | CSN5 deneddyl 50.9 | MMP2 cntr CSN 23.9 | Thrombin counter inactive
C[C@H](CO)N1C[C@H](C)[C@@H](CN(C)Cc2ccncc2)Oc2ccc(NC(=O)Cn3cnnn3)cc2C1=O	none (no result: TPT1 inhibitor)
Cc1ccc(-c2cc(C(=O)N/N=C/c3ccc([N+](=O)[O-])o3)c3ccccc3n2)o1	CSN deneddyl inh 39.5 (no result: TPT1 inhibitor) | CSN5 deneddyl 106.6 | MMP2 cntr CSN inactive | Thrombin counter inactive
CCN1C(=O)/C(=C/N2CCc3ccccc32)SC1=S	CSN deneddyl inh 37.0 (not shown: Rpn11 inh) | CSN5 deneddyl 103.9 | MMP2 cntr CSN inactive | Thrombin counter inactive
O=C(CN1C(=O)C2C3C=CC(C3)C2C1=O)OCC(=O)c1ccc(Cl)c([N+](=O)[O-])c1 (centres undefined)	none
CCc1nc2ccc(C(=O)N(C)C(C)C)cn2c1N(CCC(C)C)CCN(C)C	none (no result: TPT1 inhibitor)
CCOC(=O)/C(=C\c1ccc(N2CCC(c3ccccc3)=N2)cc1)C(C)=O	CSN deneddyl inh 38.0 (not shown: TPT1 inhibitor, Rpn11 inh) | CSN5 deneddyl 20.1 | MMP2 cntr CSN -58.0 | Thrombin counter 27.5
COC(=O)[C@]12CCCCC=C1N(CCC1=CCCCC1)C(=O)[C@H](CC(=O)NCC13CC4CC(CC(C4)C1)C3)C2	none (no result: TPT1 inhibitor, Rpn11 inh)
Brc1ccc(-c2nn3c(-c4ccco4)nnc3s2)o1	CSN deneddyl inh 41.1 | CSN5 deneddyl 95.4 | MMP2 cntr CSN inactive | Thrombin counter inactive
COc1ccc(N2CC(C(=O)Nc3nc4ccc(S(C)(=O)=O)cc4s3)CC2=O)cc1 (centres undefined)	none
Cn1c2ccccc2c(=O)c2ccc(NCCc3cccs3)cc21	none (no result: TPT1 inhibitor)
Cc1ccc(N=C2NC(=O)/C(=C/C=C/c3ccco3)S2)cc1	CSN deneddyl inh 49.2 | CSN5 deneddyl 93.2 | MMP2 cntr CSN 17.0 | Thrombin counter inactive
COC(=O)/C(C#N)=C/c1ccc(-c2ccc(S(N)(=O)=O)cc2)o1	none
O=c1oc2ccccc2cc1-c1nc(-c2cccs2)cs1	none
Cc1cc(C(C)(C)C)cc(CN2CCN(S(=O)(=O)c3cccs3)CC2)c1O	none (no result: TPT1 inhibitor)
O=c1cc(-c2ccsc2)oc2cc(-c3ccc4c(c3)OCO4)ccc12	none (no result: TPT1 inhibitor)
O=C1c2ccccc2C2N1CCCN2C(=O)c1sc2ccccc2c1Cl (centres undefined)	none (no result: TPT1 inhibitor)
CCCCCCc1cc2cc(S(=O)(=O)c3ccc(Cl)cc3)c(=O)oc2cc1O	none
CCOc1ccc(OCCNC(=O)c2cc(C3CC3)nc3c2cnn3C(C)C)cc1	none (no result: TPT1 inhibitor)
Cc1cc(Br)ccc1NC(=O)CN(C)C(=O)C1CCN(C(=O)c2ccc(Cl)cc2)CC1	none (no result: TPT1 inhibitor)
CCCCCCCCCCCCC/C=C/[C@@H](O)[C@@H](N)CO	CSN deneddyl inh 41.3 | CSN5 deneddyl inactive | MMP2 cntr CSN inactive | Thrombin counter inactive
O=C1/C(=C/c2cccnc2)Sc2ccccc21	none
O=C1c2ccccc2[C@@H]2CC(O)C(O)CCN12 (some centres undefined)	none (no result: TPT1 inhibitor)
Nc1nc(-c2c[nH]c3ccccc23)cs1	none
Cc1ccccc1NC(=O)CN1C(=O)S/C(=C\c2ccc(-c3cc(C(=O)O)ccc3C)o2)C1=O	CSN deneddyl inh 71.4 (no result: TPT1 inhibitor) | MMP2 cntr CSN inactive | Thrombin counter inactive
O=C1c2c(O)ccc(O)c2C(=O)c2c(NCCNCCO)ccc(NCCNCCO)c21	Rpn11 inh 42.7, CSN deneddyl inh 43.9 | CSN5 deneddyl inactive | MMP2 cntr CSN 30.7 | Thrombin counter inactive
Cc1ccc(/C=C2\SC(=S)N(Cc3ccccc3)C2=O)o1	TPT1 inhibitor 39.0, CSN deneddyl inh 115.0 (not shown: Rpn11 inh) | CSN5 deneddyl 107.7 | MMP2 cntr CSN inactive | Thrombin counter 23.9
Cn1c(SCC(=O)NC(C)(C)C)nnc1-c1cccc(NC(=O)c2ccccc2F)c1	none
COc1cc(OC)c(OC)cc1/C=C1\CCC/C(=C\c2cc(OC)c(OC)cc2OC)C1=O	HNF4A DNA FP 53.9, CSN deneddyl inh 37.3 (not shown: TPT1 inhibitor, Rpn11 inh) | CSN5 deneddyl 65.8 | MMP2 cntr CSN inactive | Thrombin counter 43.0
